The list is not random: actives were taken first. Their share in the collection is about 3.7%.
hERG rescue: shields human hERG channel from block by proarrhythmic agents. Q12809. CHO-hERG, FluxOR thallium flux, dofetilide IC70 present. activation (rescue from dofetilide block), less the hit threshold, % at 10 µM. 310,000 compounds, 0.51% hits. AID 1511;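 active means activation above the mean of controls blocked by dofetilide plus 5 SD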;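 further: thallium influx through hERG after potassium depolarization seen as dye fluorescence rise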
Kir21 inh: inhibitors of mouse Kir2.1 inward-rectifier potassium channel | B-score at 10 µM | HEK293-Kir2.1, FluxOR thallium flux fluorescence; active compounds read low | 310,000 compounds, 0.85% hits | AID 1672;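 active means fluorescence ratio B-score at or below minus 3 SD of library scores, with starting-brightness B-score within 2 SD, cut at about -4.2 in these data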;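 further: channel flux triggered by added potassium and thallium sulfate stimulus; B-score of peak minus minimum fluorescence over baseline after thallium stimulus; more negative B-score means stronger Kir2.1 block with less thallium influx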
KCNK9 block: blocks the human KCNK9 two-pore domain potassium channel. B-score at 10 µM. AID 488922. HEK293 KCNK9, FluxOR thallium flux fluorescence; active compounds read low. Q9NPC2. 310,000 compounds, 1.2% hits;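 active means ratio B-score over 3 SD below the library mean, with starting fluorescence within 5 SD of its mean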;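 further: negative B-score means less thallium flux so channel inhibition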
KCNK3 inh: human KCNK3 channel inhibition, primary screen. AID 602410. B-score at 10 µM. 340,000 compounds, 0.84% hits. CHO-KCNK3 thallium flux, FluxOR fluorescence; active compounds read low;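 active means B-score under library mean minus 4 SD, starting fluorescence ratio at most library mean plus 5 SD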;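 further: more negative B-score means stronger inhibition of thallium flux through KCNK3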
KCNQ1 act: potentiates or activates the human KCNQ1 potassium channel | CHO-K1 KCNQ1, thallium flux FluxOR fluorescence; active compounds read high | B-score at 10 µM | 310,000 compounds, 0.35% hits | AID 2648;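 active means fluorescence ratio B-score, a plate-corrected score, at least three library SD, with initial intensity B-score within 5 SD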
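Medium – assay buffer, equal DMSO in all wells · Material – CHO-K1 cell line with stable KCNQ1 potassium channel expression · Signal – kinetic FluxOR thallium fluorescence, 10-s 1-Hz baseline, 110-s post-stimulus read · Compound – single concentration per compound, DMSO matched to controls · Schedule – 37 °C overnight plating, 90-min dark dye load, 20-min compound pretreatment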
KCNQ1 block: inhibitors of human KCNQ1 potassium channel; P51787; CHO-K1 KCNQ1, FluxOR thallium flux fluorescence; active compounds read high; B-score at 10 µM; 310,000 compounds, 1.3% hits; AID 2642;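 active means compounds whose thallium flux B-score, printed positive for inhibition, exceeds three library SD while starting fluorescence stays within three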;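 further: channel opened by potassium depolarization with thallium stimulus after 20 min compound exposure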
KCNQ1 block val: confirmation of human KCNQ1 potassium channel inhibitors; AID 588353; shares compounds with KCNQ1 block; KCNQ1 cell line, FluxOR thallium flux fluorescence; inhibition, % at 10 µM; 1,600 compounds, 93% hits;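 active means primary screen active, with duplicate mean exceeding buffer control mean plus 3 SD of buffer wells, cut at about 28% in these data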;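 further: 0% = buffer control ratio and 100% = XE991 inhibitor control ratio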
CHO Tl flux: activity in parental CHO cells lacking KCNQ1; shares compounds with KCNQ1 block; parental CHO-K1, FluxOR thallium flux fluorescence ratio; active compounds read low; zero means no signal rise above baseline; fluorescence ratio (Tl flux) at 10 µM; 1,600 compounds, 21% hits; AID 588366;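 active means mean of duplicate thallium-flux fluorescence ratios in parental host cells more than 5 SD below the buffer control mean, cut at about 0.38 in these data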;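 further: ratio is peak minus minimum fluorescence divided by baseline fluorescence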
KCNQ1 ephys val: blocks human KCNQ1 current in automated patch clamp; shares compounds with KCNQ1 block; KCNQ1-CHO cells; calls only at 10 µM; 490 compounds, 20% hits;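 active means KCNQ1 current drop exceeding 3 SD of negative control wells, seen in both duplicate runs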;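 further: steady state current during a 2 s step from -80 to +40 mV; negative values mean current inhibition and positive values mean potentiation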
KCNQ2 inh: rat KCNQ2 inhibition in KCNQ1 inhibitor specificity screen. 1,600 compounds, 71% hits. inhibition, % at 10 µM. shares compounds with KCNQ1 block. KCNQ2 cells, FluxOR thallium flux fluorescence. AID 651746;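 active means mean percent inhibition of the KCNQ2 thallium signal more than 5 SD above the buffer-only control wells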;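 further: KCNQ2 expressed in CHO cells; 0% = buffer control wells and 100% = XE-991 inhibitor control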
Target sequence (O88943 whole entry, looked up): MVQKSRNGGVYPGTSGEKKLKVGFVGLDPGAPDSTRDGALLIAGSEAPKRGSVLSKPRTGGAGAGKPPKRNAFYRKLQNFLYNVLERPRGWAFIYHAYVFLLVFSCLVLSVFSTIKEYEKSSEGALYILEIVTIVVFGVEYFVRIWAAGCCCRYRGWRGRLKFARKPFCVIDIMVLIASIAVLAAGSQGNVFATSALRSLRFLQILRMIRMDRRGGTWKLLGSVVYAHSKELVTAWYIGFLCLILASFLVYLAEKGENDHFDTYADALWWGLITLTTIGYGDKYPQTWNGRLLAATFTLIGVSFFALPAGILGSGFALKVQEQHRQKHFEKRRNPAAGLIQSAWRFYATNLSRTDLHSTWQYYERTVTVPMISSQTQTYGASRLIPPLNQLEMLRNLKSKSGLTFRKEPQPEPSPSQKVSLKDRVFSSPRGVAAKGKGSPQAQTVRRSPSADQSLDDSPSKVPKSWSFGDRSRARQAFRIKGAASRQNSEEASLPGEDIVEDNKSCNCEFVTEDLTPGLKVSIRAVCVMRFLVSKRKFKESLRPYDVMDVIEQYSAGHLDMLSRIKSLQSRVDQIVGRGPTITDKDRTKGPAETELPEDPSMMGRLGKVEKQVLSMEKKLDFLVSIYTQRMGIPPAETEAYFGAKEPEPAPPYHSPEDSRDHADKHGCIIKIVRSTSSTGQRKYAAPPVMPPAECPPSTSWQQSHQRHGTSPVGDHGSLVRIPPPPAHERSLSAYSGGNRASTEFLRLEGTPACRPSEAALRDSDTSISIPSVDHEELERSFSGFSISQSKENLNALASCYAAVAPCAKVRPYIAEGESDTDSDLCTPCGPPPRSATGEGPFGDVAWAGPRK
KCNQ1-KCNE1 inh: selectivity of KCNQ1 inhibitors: inhibition of human KCNQ1/KCNE1 channel; inhibition, % at 10 µM; 1,600 compounds, 77% hits; KCNQ1/KCNE1 cells, FluxOR thallium flux fluorescence; shares compounds with KCNQ1 block; AID 652147;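 active means mean percent inhibition of duplicate wells above the buffer-only control mean plus 3 SD of those controls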;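 further: 0% = buffer only wells and 100% = XE-991 inhibitor control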
KCNK9 block conf: human KCNK9 inhibitor confirmation; 4,900 compounds, 43% hits; inhibition, % at 10 µM; HEK293 KCNK9 cells, FluxOR thallium flux fluorescence; shares compounds with KCNK9 block;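 active means thallium signal inhibited by more than 5 SD of the compound-free buffer control wells, on both duplicate plates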;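 further: 0% = assay buffer control wells without compound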
Kir2-1 spec: mouse Kir2.1 off-target activity of KCNK9 modulators; shares compounds with KCNK9 block; Kir2.1 cells, FluxOR thallium flux fluorescence; inhibition, % at 10 µM; AID 492993; 4,900 compounds, 4% hits;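 active means thallium signal drop more than 5 SD beyond the mean of the no-compound control wells, seen in both duplicate plates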;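 further: signal is fluorescence rise after thallium addition divided by baseline fluorescence; plate controls were assay buffer only for no effect and full block by chlorpromazine control for full effect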
HEK293 Tl ctr: second counter-screen for KCNK9 modulators: effect in non-induced cells; 4,900 compounds, 40% hits; shares compounds with KCNK9 block; non-induced KCNK9-HEK293, FluxOR thallium flux; inhibition, % at 10 µM;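 active means thallium signal drop beyond 5 SD of the untreated control mean, on both duplicate plates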;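 further: plate controls were buffer only IC0 wells for no effect and SID17386958 at its maximal inhibitory level for full effect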
KCNK3 inh conf: confirmation of human KCNK3 two-pore domain potassium channel inhibitors; shares compounds with KCNK3 inh; CHO-KCNK3 thallium flux, FluxOR fluorescence; 0% buffer, 100% carvedilol maximal block; ratio percent of control, % at 10 µM; 2,400 compounds, 99% hits; AID 651638;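 active means ratio percent of control, averaged over triplicates, above buffer control mean plus 5 SD, cut at about 64% in these data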;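 further: ratio is the fluorescence rise from min to max over baseline after thallium stimulus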
KCNK3 uninduced: activity in cells without induced KCNK3 expression; non-induced KCNK3 parental cells, FluxOR thallium flux; active compounds read low; 2,400 compounds, 40% hits; shares compounds with KCNK3 inh; thallium flux ratio (lower = more inhibition) at 10 µM; AID 651747;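 active means thallium flux ratio, averaged over three wells, more than 5 SD below the buffer control mean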;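 further: host cells are CHO cells without KCNK3 induction; ratio is peak minus trough fluorescence over baseline then normalized to buffer controls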
The depositor's hits bear a star; i = inactive; nt = no result given; + = active, no number.

SMILES | hERG rescue | Kir21 inh | KCNK9 block | KCNK3 inh | KCNQ1 act | KCNQ1 block | KCNQ1 block val | CHO Tl flux | KCNQ2 inh | KCNQ1-KCNE1 inh | KCNK3 inh conf | KCNK3 uninduced | others
CC1Cc2cc(/C(O)=C3/C(=O)C(=O)N(CCN4CCOCC4)C3c3ccc([N+](=O)[O-])cc3)ccc2O1 (centres undefined) | -5 | 2.4 | i | i | i | i | nt | nt | nt | nt | nt | nt
COc1ccc(-n2cc(-c3ccccc3)c3c(N4CC(C)OC(C)C4)ncnc32)cc1 (centres undefined) | -35 | -1.3 | i | -11* | i | 12* | 121* | 0.41 | 142%* | 170%* | 114* | 0.13* | KCNQ1 ephys val=i
COc1cccc(C(=O)Nc2cccc(-c3ccccc3)c2)c1 | -2 | -1.6 | i | -12* | i | 9* | 148* | 0.44 | 99%* | + | 113* | i | KCNQ1 ephys val=i
COc1cc(/C=N/NC(=O)Nc2ccccc2)ccc1OC(C)=O | -7 | 0.76 | i | i | i | i | nt | nt | nt | nt | nt | nt
O=C(Nc1cccnc1)c1cc(-c2ccc(Br)cc2)nc2ccccc12 | -18 | -0.16 | -9.7* | -15* | i | 8* | 142* | 0.25* | 139%* | + | 143* | i | KCNK9 block conf=33%*;Kir2-1 spec=i;HEK293 Tl ctr=i
N#CCC(=O)Nc1ccc(C(=O)OCC(=O)Nc2ccccc2Sc2ccccc2)cc1 | -5 | 2.2 | -9.1* | i | i | 6* | 99* | 0.43 | 91%* | 153%* | nt | nt | KCNQ1 ephys val=+;KCNK9 block conf=50%*;Kir2-1 spec=i;HEK293 Tl ctr=34%*
O=C(N/N=C/c1cc(Br)c(O)c(Br)c1)c1cc2c(ccc3ccccc32)o1 | -49 | -3 | i | -11* | i | 15* | 160* | 0.32* | 130%* | + | 136* | 0.093*
O=S1(=O)Cc2cc3ccccc3cc2C1 | -12 | 0.1 | i | i | i | i | nt | nt | nt | nt | nt | nt
COc1cc(NC(=S)NC(=O)CCc2ccccc2)cc(OC)c1 | -6 | -0.19 | i | i | i | i | nt | nt | nt | nt | nt | nt
COc1cccc(NC(=O)Nc2ccc(C(C)(C)C)cc2)c1 | -30 | -0.77 | i | -13* | i | 13* | 152* | 0.35* | 109%* | + | 134* | 0.13*
Cc1ccc(CN2CCN(/N=C/c3ccc(C)s3)CC2)cc1 | -8 | -1.7 | i | i | i | i | nt | nt | nt | nt | nt | nt
COc1ccc(Cl)cc1C(=O)Nc1ccccc1N1CCCCC1 | -12 | -0.43 | -8.9* | -8.9* | i | 7* | 103* | 0.41 | 99%* | 146%* | 107* | i | KCNQ1 ephys val=i;KCNK9 block conf=50%*;Kir2-1 spec=i;HEK293 Tl ctr=46%*
CN(C)S(=O)(=O)c1cccc(C(=O)Nc2cc(Cl)cc(Cl)c2)c1 | -10 | 1.8 | i | -13* | i | 7* | 67* | 0.49 | 110%* | i | 126* | i
Cc1ccc2c(CN(C)Cc3ccc(OC(F)F)cc3)cc(=O)oc2c1C | -21 | 0.56 | i | -10* | i | 11* | 128* | 0.47 | 101%* | 135%* | 126* | 0.15* | KCNQ1 ephys val=i
Cc1cc(C(=O)CSc2nn3c(=O)c(C(C)(C)C)nnc3s2)c(C)n1C1CC1 | -13 | 0.02 | i | i | i | i | nt | nt | nt | nt | nt | nt | KCNK9 block conf=i;Kir2-1 spec=i;HEK293 Tl ctr=i
N#CCOC(=O)c1c2c(nc3ccccc13)CCC2 | -15 | 1.5 | i | i | i | i | nt | nt | nt | nt | nt | nt
O=C(C(Cc1ccccc1)n1cccc1)N1CCN(c2cccc(Cl)c2)CC1 (centres undefined) | -6 | -2 | i | -9.2* | i | 8* | 116* | 0.33* | 117%* | 158%* | 98* | 0.14*
COc1ccc(C(NC=O)c2cc(OC)c(OC)cc2Br)cc1OC (centres undefined) | -2 | 1.2 | i | i | i | i | nt | nt | nt | nt | nt | nt
COc1ccc(/C=N/NC(=O)CCn2nc(C)cc2C)cc1 | -10 | 0.78 | i | i | i | i | nt | nt | nt | nt | nt | nt
CC1C=CCC2C(=O)N(c3cccc(C(=O)Nc4ccc(F)cc4)c3)C(=O)C12 (centres undefined) | -12 | 1.3 | i | i | i | i | nt | nt | nt | nt | nt | nt
COc1ccc(Nc2ccc(Cl)nn2)cc1 | -5 | 1 | i | i | i | i | nt | nt | nt | nt | nt | nt
CCCCn1c(C)cc(C)c(S(=O)(=O)c2ccccc2C)c1=O | -2 | -1.1 | i | i | i | i | nt | nt | nt | nt | nt | nt
CCS(=O)(=O)C1=NN2C(=N)/C(=C\c3ccc(OCCOc4cccc(OC)c4)c(OC)c3)C(=O)N=C2S1 | -26 | 0 | i | i | i | i | nt | nt | nt | nt | nt | nt | KCNK9 block conf=i;Kir2-1 spec=i;HEK293 Tl ctr=i
CCCOC(=O)C(C)n1c(-c2ccccc2)nc2ccccc2c1=O (centres undefined) | -9 | -1.6 | -11* | i | i | 7* | 0 | 0.48 | i | 58%* | nt | nt | KCNK9 block conf=51%*;Kir2-1 spec=i;HEK293 Tl ctr=36%*
Cc1cccc(C)c1NC(=O)CN(C)CC(=O)c1c(N)n(Cc2ccccc2)c(=O)n(C)c1=O | nt | nt | nt | i | nt | nt | nt | nt | nt | nt | nt | nt

Screening results from PubChem.
